Screens as filed in PubChem BioAssay.
Sampled rows, rich in hits. Any-hit rate of the full collection: about 2.6%.
MLL AF4-AF9 inh – MLL-AF4/AF9 protein interaction inhibition. AlphaScreen, biotin-AF4 peptide binding to FLAG-AF9. inhibition, % at 10 µM. actives 0.47% (n = 350,000). AID 651704;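 active = every replicate reaching a set inhibition limit, whatever the replicate mean, cut at about 25% in these data; inconclusive = mean inhibition reaches that limit but some replicates miss it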;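 also: 0% = plate neutral control median and 100% = total signal loss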
rRNA inh HTS – selective bacterial rRNA inhibition in E. coli; E. coli WT GFP vs humanized-ribosome RFP mutants, fluorescence, 24 h; active compounds read low; DMSO median 0, no signal -100; GFP signal change (wild-type ribosome), % (test concentration not listed); actives 1.6% (n = 350,000);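 active = significant combined selectivity score with lowered wild-type GFP, culture density cut under 30%, mutant RFP and density less affected; inactive = any of these conditions unmet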
E-selectin induc – induces E-selectin expression in human endothelial cells; P16581; HUVEC E-selectin immunofluorescence imaging; normalized: neutral wells 0, TNF-alpha wells 100; activation, % at 7.58 µM; actives 0.37% (n = 260,000);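 active = mean E-selectin-positive cell signal at least 10% of the positive control, reached in at least 60% of replicates, without over 20% cell loss; inconclusive = no rule given, readout overlaps actives, possibly toxicity-flagged; inactive = the rest, including those meeting only one limit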
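Material: HUVEC primary endothelial cells; Amount: 3,000 cells per well; Dosing: single concentration; Medium: EGM-2 growth medium on 0.1% gelatin-coated wells; Read-out basis: percent E-selectin-positive cells; Signal: immunofluorescence imaging; Control set: TNF-alpha, DMSO.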
INS-1E GSIS act – GLuc luminescence reporter in INS-1E cells, primary screen for activators of glucose-dependent secretion of insulin; INS-1E GLuc reporter insulin secretion, 2-3 h; activation, % at 16.6 µM; actives 0.61% (n = 370,000); AID 743287;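 active = lowest replicate activation of at least 40%, so every replicate reaches that level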;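 also: 0% = median of neutral control wells and 100% = median of IBMX positive control wells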
RAD52 inh – blocks human RAD52 DNA annealing; actives 0.46% (n = 360,000); recombinant RAD52 DNA annealing, FRET fluorescence; P43351; inhibition, % at 18.7 µM;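 active = every replicate showing at least 50% inhibition; inconclusive = mean inhibition at least 50% but not in every replicate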
Target sequence (P43351 whole entry, looked up): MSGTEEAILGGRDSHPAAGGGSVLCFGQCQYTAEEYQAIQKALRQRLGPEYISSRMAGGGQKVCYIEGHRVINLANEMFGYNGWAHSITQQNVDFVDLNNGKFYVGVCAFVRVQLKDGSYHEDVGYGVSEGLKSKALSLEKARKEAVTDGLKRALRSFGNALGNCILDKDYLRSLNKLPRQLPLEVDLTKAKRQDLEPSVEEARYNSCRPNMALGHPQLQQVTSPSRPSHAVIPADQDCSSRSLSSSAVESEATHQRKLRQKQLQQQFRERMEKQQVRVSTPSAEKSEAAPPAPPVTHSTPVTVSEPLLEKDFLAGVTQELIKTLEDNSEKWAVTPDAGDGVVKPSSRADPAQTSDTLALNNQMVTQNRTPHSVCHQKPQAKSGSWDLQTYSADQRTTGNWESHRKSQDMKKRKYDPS
RAD54 branch – RAD54 (human) branch migration inhibition; Q92698; RAD54 Holliday junction branch migration, FAM/BHQ fluorescence; inhibition, % at 10.4 µM; actives 0.14% (n = 360,000);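 active = mean normalized replicate activity at least 40 and at least half of replicates scoring 40 or more; inconclusive = only one of the two criteria met; inactive = mean below 40 and under half of replicates reaching 40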;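 also: 0% = median of neutral control wells and 100% = median of positive control wells; inhibitors cause a drop in the FAM fluorescence signal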
The depositor's hits bear a star; ? = inconclusive; nt = not tested or not shown; ! = not confirmed by another sample.

SMILES	MLL AF4-AF9 inh	rRNA inh HTS	E-selectin induc	INS-1E GSIS act	RAD52 inh	RAD54 branch
CC(Oc1ccccc1)C(=O)NC1CCCCCCC1 (stereo unspecified)	-3	3	nt	11	0	-8
O=C(C1CC1)N1CC2(C1)[C@H](c1ccccc1)[C@@H](CO)N2Cc1ccccc1F	-2	0	0	5	8	nt
C[C@H]1CCCCO[C@@H](CN(C)Cc2ccc3c(c2)OCO3)[C@@H](C)CN([C@@H](C)CO)C(=O)c2cc(NS(=O)(=O)c3ccc(Cl)cc3)ccc2O1	17	2	nt	-9	55*!	-1
O=C(O)c1ccc(N/N=C/c2ccc(-c3ccccc3)cc2)cc1	11	-45	nt	2	-9	nt
Cc1cc(C)n(CCC(=O)N/N=C/c2ccc(Br)c([N+](=O)[O-])c2)n1	1	-15*	3	6	-24	4
Cc1ccc(CSc2[nH]c(=O)ncc2C)cc1	-18	-19*	nt	-9	-6	-7
O=C(c1cccs1)N1CCC2(O)CCCCC2C1c1ccc(F)cc1 (stereo unspecified)	nt	nt	nt	54*	nt	nt
CC(=O)Nc1ccc(/C(N=Nc2ccccc2)=N/N=C(N)N)cc1	?	-20*	0	-8	0	nt
COc1ccccc1Nc1nc(-c2ccccc2)nc2ccccc12	-12	1	nt	2	-12	nt
COc1ccc(OCCn2cc(/C=N/NC(=O)c3ccncc3)c3ccccc32)cc1	?	-20*	-3	-14	-10	nt
NC(CO)c1csc(Nc2ccc(C(F)(F)F)cn2)n1 (stereo unspecified)	2	4	7	0	-15	3
CCc1nnc(NS(=O)(=O)c2ccc(NC(=S)NC(=O)/C=C/c3ccccc3)cc2)s1	3	-37*	nt	-32	-15	nt
O=C(Cn1[nH]c(=O)c2ccccc2c1=O)OCC(=O)c1ccc(F)cc1	-8	1	0	53*	-4	nt
Cc1noc(C)c1S(=O)(=O)N(C)C[C@H]1OCc2ccccc2-c2c(n(C)c3ccccc23)C(=O)N([C@H](C)CO)C[C@@H]1C	10	0	0	18	3	8
Cc1cccc(N2C(=O)C(O)=C(C(=O)c3cccs3)C2c2ccc(Cl)cc2)n1 (stereo unspecified)	-10	-34*	0	-4	-14	nt
COc1ccc(C(=O)Nc2ccc3[nH]ccc3c2)cc1	3	-31*	34*	10	-10	nt
CO[C@H]1CN(C)C(=O)c2ccc(NC(=O)c3cccc(F)c3)cc2OC[C@H](C)N(C)C[C@H]1C	-4	-2	0	-4	34	nt
COc1ccc(-c2cc(C(=O)NN)[nH]n2)cc1OC	-1	-22*	4	34	12	nt
CN1CCc2cc3c(c4c2[C@H]1[C@H](O)c1ccccc1-4)OCO3	-3	-56	0	nt	46	99*
COc1ccc(-n2cccc2/C=C2\C(=N)N3N=C(c4ccco4)SC3=NC2=O)cc1	-1	-23*	0	8	-133	nt
CCOc1ccc(CN2C(=O)c3ccccc3C2=O)cc1C(=O)Nc1nnc(SCC)s1	nt	nt	1	44*	nt	6
CCC(C)Sc1nc2c(c(=O)[nH]c(=O)n2C)n1Cc1ccc(Cl)cc1 (stereo unspecified)	nt	nt	nt	nt	nt	-3
C[C@@H]1CN([C@H](C)CO)C(=O)c2cc(NC(=O)NC3CCCCC3)ccc2O[C@H]1CN(C)S(=O)(=O)c1ccccc1	-1	-4	-19	-12	-7	-1
N#CCCN1CCN(Cn2c3ccccc3c3ccccc32)CC1	nt	nt	nt	nt	nt	5
Cc1cccc(OCCCSc2nc3ccccc3[nH]2)c1	nt	nt	nt	nt	nt	15
SMILES	MLL AF4-AF9 inh	rRNA inh HTS	E-selectin induc	INS-1E GSIS act	RAD52 inh	RAD54 branch
COc1ccc2cc(CCNC(=O)C(C)C)c(=O)[nH]c2c1	31*	10	0	nt	4	0
C[C@H]1CN([C@@H](C)CO)C(=O)Cc2cc(NC(=O)Cc3ccccc3)ccc2O[C@@H]1CN(C)C	0	7	nt	21	3	15
COc1ccc(S(=O)(=O)Nc2ccc3c(c2)C(=O)N([C@H](C)CO)C[C@H](C)[C@H](CN(C)C(=O)Nc2cccc4ccccc24)O3)cc1	1	1	9	-15	-4	2
Cc1cc(C(=O)Nc2cccc(C(=O)O)c2)c(C)o1	nt	nt	nt	0	nt	-1
C[C@H]1CN([C@@H](C)CO)C(=O)c2cccc(NC(=O)c3ccc(-c4nccs4)cc3)c2O[C@@H]1CN(C)Cc1ccc(Cl)c(Cl)c1	3	-1	304*	-3	13	1
COc1cccc(NC(=O)Nc2ccc3c(c2)C(=O)N(C)C[C@H](OC)[C@H](C)CN(CC2CC2)[C@H](C)CO3)c1	5	0	0	-4	45	-5
O=c1c(C(c2ccccc2)c2c(O)sc3ccccc3c2=O)c(O)sc2ccccc12	-3	nt	nt	56*	nt	9
CN(C)CC(=O)N1[C@@H](C#N)[C@H](c2ccc(-c3ccccc3F)cc2)[C@@H]1CO	2	1	0	-1	-4	0
CSCCC(NS(=O)(=O)c1ccccc1)C(=O)OCc1cc(=O)oc2cc(O)ccc12 (stereo unspecified)	1	-22*	nt	21	-18	1
Cn1c(SCC(=O)NC2CCCc3ccccc32)nnc1C1CC1 (stereo unspecified)	0	6	1	82*	-10	14
O=C1NC(=O)C2(CCCCC2C2CCCCC2)N1 (stereo unspecified)	-4	-12	0	62*	2	-1
COCc1[nH]nc2c1C(c1ccc(C)cc1)NC2=O (stereo unspecified)	nt	24	0	50*	-6	nt
Cc1ccc2nc(N/N=C/c3ccco3)cc(C)c2c1	7	-20*	nt	8	-13	23
Cc1sc2ncn(CC(=O)Nc3cccc(S(N)(=O)=O)c3)c(=O)c2c1-c1ccccc1	-2	-29*	nt	-8	-27	8
COc1ccc(S(=O)(=O)Nc2cccc3c2O[C@H](CN(C)C(=O)Nc2c(C)noc2C)[C@H](C)CN([C@H](C)CO)C3=O)cc1	0	-4	96*	-1	4	-3
COc1ccc2c3c([nH]c2c1)[C@@H](CO)N(C(=O)NC(C)C)CC31CCN(Cc2ccccc2)CC1	13	-3	0	1	nt	nt
